From ChEMBL document CHEMBL1629587, “Discovery of a small-molecule inhibitor of {beta}-1,6-glucan synthesis” (2009) come the findings set out here.

In general, MIC refers to the smallest concentration in the dilution series that meets the test's criterion for growth inhibition. A high value points to weaker potency. The term MIC50 denotes the lowest concentration that inhibits either 50% of growth or 50% of the strains tested, depending on the study. A low value points to higher susceptibility. By MFC is commonly meant the lowest tested concentration that kills the fungus rather than only halting it.

The subject of one assay is Aspergillus sp. The assay can be described thus: Antifungal activity against Aspergillus sp. at 32 ug/ml after 24 hrs by microdilution method. The assay is classed as functional, organism-based. The gist of the method: (§1)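 CLSI broth microdilution run at 30°C instead of standard temperature; starting inoculum 1 × 10^3 to 3 × 10^3 cells/ml; DMSO under 1% final. Endpoints: MIC-0 = lowest concentration giving an optically clear well; MIC-2 = 50% drop versus drug-free control in absorbance at 570 nm with alamar blue redox indicator, used because treated cells clump.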
Background: In broth dilution the organism is exposed to a series of concentrations in liquid medium.

The subject of the next assay is Clavispora lusitaniae. The assay can be described thus: Antifungal activity against Candida lusitaniae ATCC 200951 after 24 hrs by microdilution method. It is filed as functional. The conditions noted are these: ATCC 200951, 24 h. The procedure, abridged:
as §1

Assay [1] relates to Trichosporon asahii. The assay can be described thus: Antifungal activity against Trichosporon asahii ATCC 90039 after 24 hrs by microdilution method. The assay is classed as functional. Particulars: ATCC 90039, 24 h. The gist of the method: as §1
The subject of assay [2] is Candida albicans. The assay can be described thus: Induction of multibudding phenotype in Candida albicans ATCC 24433 after 18 hrs by microscopy. It is filed as functional, organism-based. The procedure, abridged: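 Exponential-phase cells suspended in RPMI 1640 with or without drug (2 μg/ml shown), shaken gently 18 h at 30°C, fixed in 3% glutaraldehyde in 0.1 M phosphate buffer, inspected by inverted light microscopy.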

Another assay concerns Cryptococcus neoformans. Kind of assay: Antifungal activity against Cryptococcus neoformans ATCC 90112 after 24 hrs by microdilution method. It is filed as functional. The conditions noted are these: ATCC 90112, 24 h. The procedure, abridged:
as §1

Assay [3] concerns Candida albicans. Kind of assay: Inhibition of hyphal elongation of Candida albicans ATCC 24433 at 4 ug/ml after 24 hrs by microscopy. It is filed as functional, organism-based. The gist of the method:
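Hyphae induced in HFM-7 medium (Lee's medium also used) on type I collagen-coated wells, drug 0, 1, 4 or 16 μg/ml; static culture at 37°C, viewed by light microscopy after 6 h or 24 h.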

The test system of assay [4] is Trichosporon asahii. The assay can be described thus: Antifungal activity against Trichosporon asahii ATCC 90039 at 32 ug/ml after 24 hrs by microdilution method. It is filed as functional, organism-based. The gist of the method:
as §1

Another assay relates to Staphylococcus aureus. Kind of assay: Antibacterial activity against Staphylococcus aureus 209P. It is filed as functional.
For assay [5], the system named is Candida tropicalis. Kind of assay: Fungicidal activity against Candida tropicalis TIMM0313 after 24 hrs by microdilution method. The assay is classed as functional. Particulars: TIMM0313, 24 h. The gist of the method: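 Fungicidal concentration: after the MIC plate read, 4 μl from each well transferred into 200 μl MOPS-buffered RPMI, incubated 24 h at 30°C; MFC = lowest drug concentration with no visible growth.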

Assay [6] concerns Saccharomyces cerevisiae. Kind of assay: […] activity against Saccharomyces cerevisiae AY-10 transformed with pRS416-31 carrying KRE6 gene after 24 hrs by microdilution method. It is filed as functional. The conditions noted are these: AY-10, 24 h.
The next assay concerns Aspergillus flavus. Kind of assay: Antifungal activity against Aspergillus flavus ATCC 64025 after 24 hrs by microdilution method. The conditions noted are these: ATCC 64025, 24 h. The assay is classed as functional. The procedure, abridged: as §1
The test system of assay [7] is Saccharomyces cerevisiae. The assay can be described thus: Antifungal activity against Saccharomyces cerevisiae YPH500 after 24 hrs by microdilution method. The conditions noted are these: YPH500, 24 h. It is filed as functional. The procedure, abridged:
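CLSI broth microdilution, incubated at 30°C, starting inoculum 1 × 10^3 to 3 × 10^3 cells/ml; drugs from DMSO, final DMSO below 1%. MIC-0 is the lowest concentration giving an optically clear well. MIC-2 is read with alamar blue as a 50% drop in A570 versus the drug-free control; both endpoints were recorded.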

Assay [8] has as its system Candida tropicalis. The assay can be described thus: Antifungal activity against Candida tropicalis ATCC 200956 after 24 hrs by microdilution method. Particulars: ATCC 200956, 24 h. The assay is classed as functional. The procedure, abridged:
as §1

The next assay relates to Nakaseomyces glabratus. Kind of assay: Antifungal activity against Candida glabrata ATCC 200918 after 24 hrs by microdilution method. It is filed as functional. Particulars: ATCC 200918, 24 h. The gist of the method:
as §1

The test system of assay [9] is Saccharomyces cerevisiae. The assay can be described thus: Fungicidal activity against Saccharomyces cerevisiae AY-10-R15 mutant after 24 hrs by microdilution method. The assay is classed as functional. The conditions noted are these: AY-10-R15, 24 h.

Converted amounts (≈) assume the structure as drawn. The source made the active and inactive calls. Bounds are passed on as bounds.

For the compound `CCc1c(C)c(C#N)c2nc3ccccc3n2c1NCCN(CC)CC`, the outcome in the assay with Aspergillus sp. and with Trichosporon asahii [4] was inactive. The MIC in the assay with Clavispora lusitaniae was 16 µg/mL (≈ 45.8 µM); with Trichosporon asahii [1], more than 32 µg/mL; in the assay with Cryptococcus neoformans, more than 32 µg/mL; against Staphylococcus aureus, more than 32 µg/mL; against Saccharomyces cerevisiae [6], 32 µg/mL (≈ 91.6 µM); against Aspergillus flavus it was more than 32 µg/mL. For the same compound, the minimal inhibitory concentration (MIC) was 2 µg/mL (≈ 5.72 µM) against Saccharomyces cerevisiae [7], 1 µg/mL (≈ 2.86 µM) against Candida tropicalis [8], 4 µg/mL (≈ 11.4 µM) against Nakaseomyces glabratus and more than 64 µg/mL against Saccharomyces cerevisiae [9]. Besides, the MIC50 against Clavispora lusitaniae is 8 µg/mL (≈ 22.9 µM); in the assay with Trichosporon asahii [1] it was more than 32 µg/mL; against Cryptococcus neoformans, more than 32 µg/mL; against Aspergillus flavus, more than 32 µg/mL; against Saccharomyces cerevisiae [7] it was 1 µg/mL (≈ 2.86 µM); against Candida tropicalis [8] it was 1 µg/mL (≈ 2.86 µM). Also, the MIC50 against Nakaseomyces glabratus worked out at 4 µg/mL (≈ 11.4 µM). Besides, the result in the assay with Candida albicans [2] was Active. Moreover, in the assay with Candida albicans [3], the inhibition entry is “Active”. The compound also came in with an MFC against Candida tropicalis [5] of more than 32 µg/mL.
